Experimental data as given in ChEMBL document CHEMBL4610127, “Novel Autotaxin Inhibitor for the Treatment of Idiopathic Pulmonary Fibrosis: A Clinical Candidate Discovered Using DNA-Encoded Chemistry” (J Med Chem, 2020).
Activity calls are given as the source filed them. No cut-off for these calls is given here.

Tested on: Mus musculus
Experiment: Anti-fibrotic activity in C57BL/6 mouse model of bleomycin-induced lung fibrosis assessed as reduction in hydroxyproline levels at 30 to 100 mg/kg, po BID for 21 days dosed 7 days after bleomycin treatment
Format: functional, organism-based
How it was run: (§1)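 Mice received oral doses of 30, 100 or 300 mg/kg BID. Prophylactic arm started one day before bleomycin; therapeutic arm started seven days after. Mice were sacrificed 21 days post-bleomycin and lung hydroxyproline was measured per mouse. Group medians were compared with bleomycin + vehicle by p-value. Reference inhibitor control: 30 and 100 mg/kg BID.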

SMILES	Activity
CCc1nc2c(C)cc(N3CCN(CC(=O)N4CC(O)C4)CC3)cn2c1N(C)c1nc(-c2ccc(F)cc2)c(C#N)s1	Active

Molecular target: T1, Autotaxin (Homo sapiens, UniProt Q13822)
Experiment: Inhibition of C-terminal FLAG-tagged human autotaxin expressed in Freestyle 293 cells using synthetic substrate FS-3 by fluorescence based assay
Format: cell-based

IC50 [µM]	SMILES
0.0035	CNC(=O)CN1CN(c2ccccc2)C2(CCN(C(=O)[C@H](NC(=O)c3cccc(Cl)c3)C3CCCCC3)CC2)C1=O
0.002	CNC(=O)CN1CN(c2ccccc2)C2(CCN(C(=O)[C@H](NC(=O)c3cccc(C)c3F)C3CCCCC3)CC2)C1=O
0.002	Cc1cccc(C(=O)N[C@@H](C(=O)N2CCC3(CC2)C(=O)N(C)CN3c2ccccc2)C(C)C)c1
0.0022	CC(C)[C@@H](NC(=O)c1cccc(F)c1)C(=O)N1CCC2(CC1)C(=O)N(C)CN2c1ccccc1
0.0016	Cc1cccc(C(=O)N[C@@H](C(=O)N2CCC3(CC2)C(=O)N(C)CN3c2ccccc2)C2CCCCC2)c1F
0.35	CNC(=O)CN1CN(c2ccccc2)C2(CCN(C(=O)[C@H](NC(=O)c3ccccc3)C3CCCCC3)CC2)C1=O

Molecular target: T1, Autotaxin
Experiment: Inhibition of C-terminal FLAG-tagged human autotaxin expressed in Freestyle 293 cells assessed as reduction in choline release from LPC 16:0 pre-incubated for 10 mins before LPC addition and measured after 1 hr by choline oxidase/HRP coupled assay
Format: cell-based

SMILES	IC50 [µM]
CN1C(=O)N(c2ccc3[nH]ncc3c2)C2(CCN(C(=O)[C@H](NC(=O)c3cc(C(F)(F)F)ccc3F)C3CCCC3)CC2)C1=O	0.034
CN1C(=O)N(c2ccc3[nH]ncc3c2)C2(CCN(C(=O)CNC(=O)c3cc(C(F)(F)F)ccc3F)CC2)C1=O	10
Cc1cccc(C(=O)N[C@@H](C(=O)N2CCC3(CC2)C(=O)N(C)C(=O)N3c2ccccc2)C(C)C)c1F	0.683
CC(C)[C@@H](NC(=O)c1cc(C(F)(F)F)ccc1F)C(=O)N1CCC2(CC1)C(=O)N(C)C(=O)N2c1cccc(Cl)c1	0.046
CNC(=O)CN1CN(c2ccccc2)C2(CCN(C(=O)[C@H](NC(=O)c3cccc(C)c3F)C3CCCCC3)CC2)C1=O	0.086
CC(C)[C@@H](NC(=O)c1cc(C(F)(F)F)ccc1F)C(=O)N1CCC2(CC1)C(=O)N(C)C(=O)N2c1ccccc1	0.1
CC(C)[C@H](NC(=O)c1cc(C(F)(F)F)ccc1F)C(=O)N1CCC2(CC1)C(=O)N(C)C(=O)N2c1ccc2[nH]ncc2c1	10
Cc1cccc(C(=O)N[C@H](C(=O)N2CCC3(CC2)C(=O)N(C)CN3c2ccccc2)C2CCOCC2)c1	10
Cc1ccc(N2C(=O)N(C)C(=O)C23CCN(C(=O)[C@H](NC(=O)c2cc(C(F)(F)F)ccc2F)C(C)C)CC3)cc1	0.038
Cc1cccc(C(=O)N[C@@H](C(=O)N2CCC3(CC2)C(=O)N(C)CN3c2ccccc2)C2CCOCC2)c1	0.623
CC(C)[C@@H](NC(=O)c1cc(C(F)(F)F)ccc1Cl)C(=O)N1CCC2(CC1)C(=O)N(C)C(=O)N2c1ccc2[nH]ncc2c1	1.47
CC(C)[C@@H](NC(=O)c1cccc(C(F)(F)F)c1)C(=O)N1CCC2(CC1)C(=O)N(C)C(=O)N2c1ccc2[nH]ncc2c1	0.34
Cc1cccc(C(=O)N[C@@H](C(=O)N2CCC3(CC2)C(=O)N(C)CN3c2ccccc2)C2CCCCC2)c1F	0.056
CC(C)[C@@H](NC(=O)c1cc(C(F)(F)F)ccc1F)C(=O)N1CCC2(CC1)C(=O)N(C)CN2c1ccc2[nH]ncc2c1	0.0134
Cc1cccc(C(=O)N[C@@H](C(=O)N2CCC3(CC2)C(=O)N(C)CN3c2ccccn2)C2CCCCC2)c1	0.905
Cc1ccc(C(F)(F)F)cc1C(=O)N[C@@H](C(=O)N1CCC2(CC1)C(=O)N(C)C(=O)N2c1ccc2[nH]ncc2c1)C(C)C	4.9
Cc1cccc(C(=O)N[C@@H](C(=O)N2CCC3(CC2)C(=O)N(C)CN3C2CC2)C2CCCCC2)c1F	0.819
CC(C)[C@@H](NC(=O)c1cc(C(F)(F)F)ccc1F)C(=O)N1CCC2(CC1)C(=O)N(C)C(=O)N2c1ccc(C(=O)O)cc1	0.031

Tested on: Mus musculus
Experiment: Anti-fibrotic activity in C57BL/6 mouse model of bleomycin-induced lung fibrosis assessed as reduction in hydroxyproline levels at 30 to 100 mg/kg, po BID dosed until day 21 starting one day prior to bleomycin treatment
Format: functional, organism-based
How it was run: as §1

SMILES	Activity
CCc1nc2c(C)cc(N3CCN(CC(=O)N4CC(O)C4)CC3)cn2c1N(C)c1nc(-c2ccc(F)cc2)c(C#N)s1	Active
